According to ChEMBL document CHEMBL1132712, “Bisphosphonate prodrugs: synthesis and in vitro evaluation of novel clodronic acid dianhydrides as bioreversible prodrugs of clodronate” (J Med Chem, 1999):

How the values were obtained:
[1] = The aqueous solubility in phosphate buffer; format: physicochemical; conditions: read-out: S
Outline: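 Excess solid added to phosphate buffer (50 mM, μ = 0.15, pH 7.4) at room temperature and vortexed 30 min. pH checked and adjusted during solubilization. Suspension centrifuged and filtered (0.45 membrane). Filtrate quantified by HPLC.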

[2] = The apparent partition coefficient at pH 2.0; format: physicochemical; conditions: octanol/water
Outline: (§1)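 1-Octanol/phosphate buffer (50 mM, μ = 0.15) at pH 2.0 or 7.4. Prodrug (0.8–1.5 mg) in 1.0 mL buffer shaken with 5.0 mL octanol, 1 h at pH 7.4 or 5 min at pH 2.0. Phases separated by centrifugation. Aqueous concentration measured by HPLC before and after shaking. Triplicate, mean reported.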

[3] = The apparent partition coefficient at pH 7.4; format: physicochemical; conditions: octanol/water; outline: as §1
[4] = (§2) Rate data for enzymatic hydrolysis in 80% human serum at pH 7.4; Completely hydrolyzed during 1 min; format: ADME; conditions: pH 7.4, 1 min
[5] = species on record: Homo sapiens; experiment: as §2; format: ADME, organism-based; conditions: pH 7.4, 1 min
[6] = Rate data in phosphate buffer at pH 7.4; format: ADME
Outline: (§3)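 Chemical hydrolysis at 37 °C in phosphate buffer (50 mM, μ = 0.15) at pH 2.0 or 7.4. Prodrug (12 mg) dissolved in preheated buffer. Samples withdrawn at intervals and assayed by HPLC. Pseudo-first-order rate constants calculated from the buffer hydrolysis data.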

[7] = Rate data in phosphate buffer at pH 2.0; format: ADME; outline: as §3
[8] = (§4) Rate data for enzymatic hydrolysis in 80% human serum at pH 7.4; format: ADME
[9] = as §4; format: ADME, organism-based

Structure (SMILES): CCCC(=O)OP(=O)([O-])C(Cl)(Cl)P(=O)([O-])OC(=O)CCC.[Na+].[Na+]
- solubility [1]: 172 mg/mL
- logD [2]: -1.9
- logD [3]: -2.3
- K obs [4]: Completely hydrolyzed during 1 min
- T1/2 [5]: Completely hydrolyzed during 1 min
- K obs [6]: 0.00037 min⁻¹
- half-life [6]: 31.3 h
- K obs [7]: 0.014 min⁻¹
- half-life [7]: 0.817 h

Structure (SMILES): CC(C)(C)C(=O)OP(=O)([O-])C(Cl)(Cl)P(=O)([O-])OC(=O)C(C)(C)C.[Na+].[Na+]
- solubility [1]: 23.5 mg/mL
- K obs [8]: 0.0035 min⁻¹
- logD [2]: -2
- logD [3]: -2.3
- K obs [6]: 0.000015 min⁻¹
- half-life [6]: 790 h
- K obs [7]: 0.0013 min⁻¹
- half-life [7]: 8.6 h
- half-life [9]: 3.3 h

Structure (SMILES): CC(=O)OP(=O)([O-])C(Cl)(Cl)P(=O)([O-])OC(C)=O.[Na+].[Na+]
- solubility [1]: 190 mg/mL
- logD [2]: -1.4
- logD [3]: -2.2
- K obs [4]: Completely hydrolyzed during 1 min
- T1/2 [5]: Completely hydrolyzed during 1 min
- K obs [6]: 0.00076 min⁻¹
- half-life [6]: 15.2 h
- K obs [7]: 0.016 min⁻¹
- half-life [7]: 0.75 h

Structure (SMILES): O=C(OP(=O)([O-])C(Cl)(Cl)P(=O)([O-])OC(=O)c1ccccc1)c1ccccc1.[Na+].[Na+]
- solubility [1]: 6 mg/mL
- logD [2]: -1.5
- logD [3]: -2.3
- K obs [4]: Completely hydrolyzed during 1 min
- T1/2 [5]: Completely hydrolyzed during 1 min
- K obs [6]: 0.000049 min⁻¹
- half-life [6]: 235 h
- K obs [7]: 0.00004 min⁻¹
- half-life [7]: 286 h
